Measured values collected from several papers.
Target: Ephrin type-A receptor 1 (EPHA1, Homo sapiens, UniProt P21709)
Residues used in one study (P21709 26-976): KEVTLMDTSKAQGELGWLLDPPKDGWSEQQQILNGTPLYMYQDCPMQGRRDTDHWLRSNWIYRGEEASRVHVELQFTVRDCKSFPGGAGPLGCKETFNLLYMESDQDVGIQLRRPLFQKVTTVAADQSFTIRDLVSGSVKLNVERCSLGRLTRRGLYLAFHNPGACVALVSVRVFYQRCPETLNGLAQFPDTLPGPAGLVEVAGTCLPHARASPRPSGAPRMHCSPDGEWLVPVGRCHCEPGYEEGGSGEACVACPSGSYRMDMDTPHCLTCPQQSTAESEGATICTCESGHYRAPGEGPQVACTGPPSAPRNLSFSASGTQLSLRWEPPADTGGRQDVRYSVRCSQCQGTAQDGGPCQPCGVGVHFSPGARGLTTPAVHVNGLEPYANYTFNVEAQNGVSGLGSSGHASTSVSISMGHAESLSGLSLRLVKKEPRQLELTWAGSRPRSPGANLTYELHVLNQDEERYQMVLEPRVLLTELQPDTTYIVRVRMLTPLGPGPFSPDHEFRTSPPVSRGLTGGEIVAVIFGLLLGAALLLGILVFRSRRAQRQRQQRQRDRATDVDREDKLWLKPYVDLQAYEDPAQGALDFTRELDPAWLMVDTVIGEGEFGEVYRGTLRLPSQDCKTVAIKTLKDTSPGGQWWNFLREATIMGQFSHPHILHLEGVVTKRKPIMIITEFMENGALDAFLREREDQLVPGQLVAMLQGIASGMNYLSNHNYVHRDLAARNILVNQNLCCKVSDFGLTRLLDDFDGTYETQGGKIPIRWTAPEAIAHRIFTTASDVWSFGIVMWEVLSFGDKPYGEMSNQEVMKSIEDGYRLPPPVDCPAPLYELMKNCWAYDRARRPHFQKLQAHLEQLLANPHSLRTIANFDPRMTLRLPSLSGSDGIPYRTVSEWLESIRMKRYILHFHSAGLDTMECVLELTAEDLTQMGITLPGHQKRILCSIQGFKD

Compound | test | setting | measurement | value
COc1ncccc1-c1cnn2ccc(N3CCN(C(=O)OC(C)C)CC3)nc12 | binding, competition with immobilised ligand | 1 µM | remaining binding | 84%
COc1cc(Nc2ncc(F)c(Nc3ccc4c(n3)NC(=O)C(C)(C)O4)n2)cc(OC)c1OC | binding, competition with immobilised ligand | 10 µM | inhibition | 98%
Cn1cc(-c2cc(F)cc(N3CCn4c(cc5c4CCCC5)C3=O)c2CO)cc(Nc2ccc(N3CCN(C4COC4)CC3)cn2)c1=O | enzyme activity, inhibitor | 0.1 µM | inhibition | 19%
Cc1nn(C)cc1-c1nc2c(N3CCN(Cc4ccc(Cl)cc4)CC3)c(Cl)cnc2[nH]1 | binding, competition with immobilised ligand | 1 µM | remaining binding | 90%
Cn1cc(-c2cccc(N3CCc4c(sc5c4CC(C)(C)C5)C3=O)c2CO)cc(Nc2ccncn2)c1=O | enzyme activity, inhibitor | 1 µM | inhibition | 3%
CC(C)(C)c1cc(C=C(C#N)C#N)cc(Br)c1O | enzyme activity, inhibitor | 0.5 µM | remaining activity | 85.1%
Nc1ncc(-c2nc(N3CCOCC3)nc(N3CCOCC3)n2)c(C(F)F)n1 | cell-free assay, competition with immobilised ligand | 10 µM | remaining binding | 68%
Cn1cncc1[C@@](O)(COc1ccc(C#N)cc1-c1ccc(OC(F)(F)F)cc1)c1ccc(C#N)cc1 | cell-free assay, competition with immobilised ligand | 1 µM | remaining binding | 93%
O=c1[nH]c2ccccc2n1C1CCN(Cc2ccc(-c3[nH]c4cc5ncnc5cc4nc3-c3ccccc3)cc2)CC1 | cell-free assay | 0.5 µM | remaining signal | 84.4%
